Measurements from ChEMBL document CHEMBL1138266, “Design, synthesis, and biological evaluation of a 1alpha,25-dihydroxy-19-norvitamin D3 analogue with a frozen A-ring conformation” (J Med Chem, 2007).
Calls of active or inactive are those of the source. No cut-off for these calls is given here.

Key:
Vitamin D3 receptor [1] = biological target: T1, Vitamin D3 receptor (Rattus norvegicus, UniProt P13053); test: Displacement of 1-alpha,25-dihydroxyvitamin from rat recombinant VDR
T1 sequence (P13053 whole entry): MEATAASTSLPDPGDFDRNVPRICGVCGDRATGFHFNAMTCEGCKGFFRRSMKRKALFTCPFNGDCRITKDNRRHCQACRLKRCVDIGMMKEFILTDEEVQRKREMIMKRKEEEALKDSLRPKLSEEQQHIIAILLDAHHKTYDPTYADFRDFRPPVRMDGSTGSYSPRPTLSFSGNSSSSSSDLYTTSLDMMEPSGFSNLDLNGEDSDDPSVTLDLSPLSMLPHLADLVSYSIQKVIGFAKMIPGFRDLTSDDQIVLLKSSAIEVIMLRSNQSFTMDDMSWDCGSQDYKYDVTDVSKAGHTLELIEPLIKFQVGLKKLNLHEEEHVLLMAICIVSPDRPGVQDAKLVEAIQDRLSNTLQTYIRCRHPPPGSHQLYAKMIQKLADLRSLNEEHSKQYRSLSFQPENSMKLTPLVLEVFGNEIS
How it was run: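 Competitive binding against radiolabeled 1α,25-(OH)2D3 at 1 nM. Run in duplicate on two separate occasions.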

HL-60 [2] = test: Induction of differention of human HL60 cells into monocytes by NBT reduction assay; format: functional, cell-based
HL-60 [3] = test: Ratio of ED50 for drug to 1-alpha,25-dihydroxyvitamin for HL60 cells differentiation by NBT reduction assay; format: functional, Homo sapiens
How it was run: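 Human HL-60 promyelocytes induced toward monocytic differentiation; maturation scored as percentage of cells reducing nitro blue tetrazolium. […] Experiment repeated in duplicate two times.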

Vitamin D3 receptor [4] = biological target: T1, Vitamin D3 receptor; test: (§1) Activity at VDR in rat osteosarcoma cells assessed as 24-hydroxylase transcription by reporter gene assay; format: cell-based
How it was run: (§2)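 Rat osteosarcoma cells stably carrying a 24-hydroxylase gene reporter plasmid, read as luciferase activity.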

[5] = biological target: T2, Vitamin D3 receptor (Rattus norvegicus) (UniProt P13053); test: as §1; format: cell-based; how it was run: as §2
T2 sequence (whole entry): T1 sequence (P13053 whole entry)

Mus musculus [6] = test: Increase in serum calcium in vitamin D deficient CD1 mouse at 5.4 […], ip after 24 hrs; format: functional, organism-based
How it was run: (§3)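 Female CD-1 mice, 6 weeks old on arrival, were fed a purified vitamin D-deficient diet for 17 weeks (n=3/group). They got a single intraperitoneal injection in 95:5 propylene glycol/ethanol vehicle. Blood was drawn predose and at multiple later times. Serum was diluted in 0.1% lanthanum chloride and calcium read by atomic absorption, reported as change from baseline.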

Mus musculus [7] = test: Increase in serum calcium in vitamin D deficient CD1 mouse at 181.5 […], ip after 24 hrs; format: functional, organism-based; how it was run: as §3
Mus musculus [8] = test: Increase in serum calcium in vitamin D sufficient CD1 mouse at 50 ug/kg, ip; format: functional, organism-based
How it was run: (§4)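 Female CD-1 mice, 6-7 weeks old, were group-housed on a purified diet with 0.47% calcium and acclimated 5-7 days. Each got a single dose (n=5-6/group). Serum calcium was measured by atomic absorption after 0.1% lanthanum chloride dilution. Analysis was one-way ANOVA with pairwise comparisons.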

Mus musculus [9] = test: Increase in serum calcium in vitamin D sufficient CD1 mouse at 150 ug/kg, ip; format: functional, organism-based; how it was run: as §4
Mus musculus [10] = test: Increase in serum calcium in vitamin D sufficient CD1 mouse at 33.3 ug/kg, ip; format: functional, organism-based; how it was run: as §4
Mus musculus [11] = test: Increase in serum calcium in vitamin D sufficient CD1 mouse at 33.3 ug/kg, po; format: functional, organism-based; how it was run: as §4
Mus musculus [12] = test: Increase in serum calcium in vitamin D sufficient CD1 mouse at 150 ug/kg, po; format: functional, organism-based; how it was run: as §4

SMILES | Ki (Vitamin D3 receptor [1]) [nM] | EC50 (HL-60 [2]) [nM] | Ratio ED50 (HL-60 [3]) | EC50 (Vitamin D3 receptor [4]) [nM] | Activity [5] | Activity (Mus musculus [6]) | Activity (Mus musculus [7]) | Activity (Mus musculus [8]) | Activity (Mus musculus [9]) | Activity (Mus musculus [10]) | Activity (Mus musculus [11]) | Activity (Mus musculus [12])
C[C@H](CCCC(C)(C)O)C1CC[C@H]2/C(=C/C=C3/C[C@@H](O)C4=CCCO[C@@H]4C3)CCC[C@]12C (some centres not stated) | 30 | 100 | >100 | 100 | – | – | – | – | – | – | – | –
C[C@H](CCCC(C)(C)O)C1CC[C@H]2/C(=C/C=C3\C[C@@H](O)C4=CCCO[C@@H]4C3)CCC[C@]12C (some centres not stated) | 10000 | 1000 | >1000 | – | inactive | Active | Active | Active | Active | Active | Active | Active
C=C1/C(=C\C=C2/CCC[C@]3(C)[C@@H]([C@H](C)CCCC(C)(C)O)CC[C@@H]23)C[C@@H](O)C[C@@H]1O | – | – | – | – | – | Active | Active | – | – | – | – | –
